{"source": "ChEMBL document CHEMBL1133180", "about": "(2000)", "data": [{"organism": "Mus musculus", "test": "Change in the latency time on day 1 to that of day 2", "assay_type": "functional", "in_short": "(§1)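 Mouse light/dark step-through test with a pitfall floor: entering the dark room drops the mouse 40 cm into 10 °C water. Latencies in s are taken at training and at retention 24 h later, capped at 120 s. Mice not entering within 60 s are excluded. Dosing is sc 20 min before training, in saline or DMSO/H2O vehicle.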", "units": {"Delta latency time": "s"}, "values": [{"smiles": "C[C@@H]1C[C@@H]2CN(C(=O)c3ccc(F)cc3)CCN2C1=O", "note": "(relative stereo)", "Delta latency time": 80}, {"smiles": "O=C(c1ccccc1)N1CCN2C(=O)CC[C@@H]2C1", "Delta latency time": 85.2}, {"smiles": "C[C@H]1C[C@@H]2CN(S(=O)(=O)c3ccccc3)CCN2C1=O", "note": "(relative stereo)", "Delta latency time": 73}, {"smiles": "C[C@@H]1C[C@@H]2CN(S(=O)(=O)c3ccccc3)CCN2C1=O", "note": "(relative stereo)", "Delta latency time": 78.5}, {"smiles": "C[C@H]1C[C@@H]2CN(C(=O)c3ccccc3)CCN2C1=O", "note": "(relative stereo)", "Delta latency time": 85.2}, {"smiles": "O=C1CC[C@@H]2CN(S(=O)(=O)c3ccc([N+](=O)[O-])cc3)CCN12", "Delta latency time": 75.4}, {"smiles": "O=C1CC[C@@H]2CN(Cc3ccccc3)CCN12", "Delta latency time": 63.2}, {"smiles": "CN1[C@@H]2C[C@@H](OC(=O)[C@H](CO)c3ccccc3)C[C@H]1[C@@H]1O[C@@H]12", "note": "[SCOPOLAMINE]", "Delta latency time": 27.9}, {"smiles": "O=C(c1ccc(F)cc1)N1CCN2C(=O)CC[C@@H]2C1", "Delta latency time": 77.2}, {"smiles": "C[C@@H]1C[C@@H]2CN(S(=O)(=O)c3ccc(F)cc3)CCN2C1=O", "note": "(relative stereo)", "Delta latency time": 96.5}, {"smiles": "C[C@@H]1C[C@@H]2CN(C(=O)c3ccccc3)CCN2C1=O", "note": "(relative stereo)", "Delta latency time": 65.8}, {"smiles": "O=C(c1ccc(Cl)cc1)N1CCN2C(=O)CC[C@@H]2C1", "Delta latency time": 85.4}, {"smiles": "COc1ccc(S(=O)(=O)N2CCN3C(=O)CC[C@@H]3C2)cc1", "Delta latency time": 103.5}, {"smiles": "O=C(c1ccc([N+](=O)[O-])cc1)N1CCN2C(=O)CC[C@@H]2C1", "Delta latency time": 78.2}, {"smiles": "O=C1CC[C@@H]2CN(S(=O)(=O)c3ccc(F)cc3)CCN12", "Delta latency time": 93.8}, {"smiles": "Cc1ccc(S(=O)(=O)N2CCN3C(=O)CC[C@@H]3C2)cc1", "Delta latency time": 80.5}, {"smiles": "C[C@H]1C[C@@H]2CN(C(=O)c3ccc(F)cc3)CCN2C1=O", "note": "(relative stereo)", "Delta latency time": 85.6}, {"smiles": "C[C@H]1C[C@@H]2CN(S(=O)(=O)c3ccc(F)cc3)CCN2C1=O", "note": "(relative stereo)", "Delta latency time": 78}, {"smiles": "Cc1ccc(C(=O)N2CCN3C(=O)CC[C@@H]3C2)cc1", "Delta latency time": 84.5}, {"smiles": "NC(=O)CN1CCCC1=O", "Delta latency time": 91.2}]}, {"tested_on": "Mus musculus", "test": "Minimal effective dose to reverse Scopolamine induced amnesia, when given sc in mouse passive avoidance test; Dose limited by solubility problems", "assay_type": "functional", "units": {"Dose": "mg/kg"}, "values": [{"smiles": "O=C1CC[C@@H]2CN(S(=O)(=O)c3ccccc3)CCN12", "Dose": ">10"}, {"smiles": "O=C1CC[C@@H]2CN(S(=O)(=O)c3ccc(Cl)cc3)CCN12", "Dose": ">0.1"}, {"smiles": "COc1ccc(C(=O)N2CCN3C(=O)CC[C@@H]3C2)cc1", "Dose": ">1"}]}, {"tested_on": "Mus musculus", "test": "Minimal effective s.c. dose to reverse Scopolamine induced amnesia in mouse passive-avoidance test.", "units": {"Dose": "mg/kg"}, "values": [{"smiles": "C[C@@H]1C[C@@H]2CN(C(=O)c3ccc(F)cc3)CCN2C1=O", "note": "(relative stereo)", "Dose": 0.1}, {"smiles": "O=C(c1ccccc1)N1CCN2C(=O)CC[C@@H]2C1", "Dose": 1}, {"smiles": "C[C@H]1C[C@@H]2CN(S(=O)(=O)c3ccccc3)CCN2C1=O", "note": "(relative stereo)", "Dose": 10}, {"smiles": "C[C@@H]1C[C@@H]2CN(S(=O)(=O)c3ccccc3)CCN2C1=O", "note": "(relative stereo)", "Dose": 1}, {"smiles": "C[C@H]1C[C@@H]2CN(C(=O)c3ccccc3)CCN2C1=O", "note": "(relative stereo)", "Dose": 1}, {"smiles": "O=C1CC[C@@H]2CN(S(=O)(=O)c3ccc([N+](=O)[O-])cc3)CCN12", "Dose": 10}, {"smiles": "O=C1CC[C@@H]2CN(Cc3ccccc3)CCN12", "Dose": 1}, {"smiles": "O=C(c1ccc(F)cc1)N1CCN2C(=O)CC[C@@H]2C1", "Dose": 10}, {"smiles": "C[C@@H]1C[C@@H]2CN(S(=O)(=O)c3ccc(F)cc3)CCN2C1=O", "note": "(relative stereo)", "Dose": 0.1}, {"smiles": "C[C@@H]1C[C@@H]2CN(C(=O)c3ccccc3)CCN2C1=O", "note": "(relative stereo)", "Dose": 1}, {"smiles": "O=C1CC[C@@H]2CN(Cc3ccc(F)cc3)CCN12", "Dose": ">10"}, {"smiles": "O=C(c1ccc(Cl)cc1)N1CCN2C(=O)CC[C@@H]2C1", "Dose": 10}, {"smiles": "COc1ccc(S(=O)(=O)N2CCN3C(=O)CC[C@@H]3C2)cc1", "Dose": 0.1}, {"smiles": "O=C(c1ccc([N+](=O)[O-])cc1)N1CCN2C(=O)CC[C@@H]2C1", "Dose": 10}, {"smiles": "O=C1CC[C@@H]2CN(S(=O)(=O)c3ccc(F)cc3)CCN12", "Dose": 0.001}, {"smiles": "Cc1ccc(S(=O)(=O)N2CCN3C(=O)CC[C@@H]3C2)cc1", "Dose": 1}, {"smiles": "C[C@H]1C[C@@H]2CN(C(=O)c3ccc(F)cc3)CCN2C1=O", "note": "(relative stereo)", "Dose": 0.1}, {"smiles": "C[C@H]1C[C@@H]2CN(S(=O)(=O)c3ccc(F)cc3)CCN2C1=O", "note": "(relative stereo)", "Dose": 0.1}, {"smiles": "Cc1ccc(C(=O)N2CCN3C(=O)CC[C@@H]3C2)cc1", "Dose": 1}]}, {"tested_on": "Mus musculus", "test": "Minimal effective dose to reverse Scopolamine induced amnesia, when given ip in mouse passive avoidance test", "assay_type": "functional", "in_short": "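Mouse passive avoidance (light/dark box) with a pitfall floor: entering the dark room drops the mouse 40 cm into 10 °C water. Test drugs were given in a 1-to-10 dilution series 20 min before training. […] Retention was tested at 24 h, with a 120 s maximum. Mice not entering within 60 s at training were excluded. The read-out is the retention minus training latency (s).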", "units": {"Dose": "mg/kg"}, "values": [{"smiles": "CN1[C@@H]2C[C@@H](OC(=O)[C@H](CO)c3ccccc3)C[C@H]1[C@@H]1O[C@@H]12", "note": "[SCOPOLAMINE]", "Dose": 1.5}, {"smiles": "NC(=O)CN1CCCC1=O", "Dose": 30}]}, {"organism": "Mus musculus", "test": "Latency time on 2nd (post-treatment) day of mouse passive-avoidance test.", "assay_type": "functional", "in_short": "as §1", "units": {"Latency time": "s"}, "values": [{"smiles": "C[C@@H]1C[C@@H]2CN(C(=O)c3ccc(F)cc3)CCN2C1=O", "note": "(relative stereo)", "Latency time": 104}, {"smiles": "O=C(c1ccccc1)N1CCN2C(=O)CC[C@@H]2C1", "Latency time": 102}, {"smiles": "C[C@H]1C[C@@H]2CN(S(=O)(=O)c3ccccc3)CCN2C1=O", "note": "(relative stereo)", "Latency time": 91.3}, {"smiles": "C[C@@H]1C[C@@H]2CN(S(=O)(=O)c3ccccc3)CCN2C1=O", "note": "(relative stereo)", "Latency time": 94.8}, {"smiles": "C[C@H]1C[C@@H]2CN(C(=O)c3ccccc3)CCN2C1=O", "note": "(relative stereo)", "Latency time": 99.5}, {"smiles": "O=C1CC[C@@H]2CN(S(=O)(=O)c3ccc([N+](=O)[O-])cc3)CCN12", "Latency time": 89.2}, {"smiles": "O=C1CC[C@@H]2CN(Cc3ccccc3)CCN12", "Latency time": 77.4}, {"smiles": "CN1[C@@H]2C[C@@H](OC(=O)[C@H](CO)c3ccccc3)C[C@H]1[C@@H]1O[C@@H]12", "note": "[SCOPOLAMINE]", "Latency time": 44.5}, {"smiles": "O=C(c1ccc(F)cc1)N1CCN2C(=O)CC[C@@H]2C1", "Latency time": 88.9}, {"smiles": "C[C@@H]1C[C@@H]2CN(S(=O)(=O)c3ccc(F)cc3)CCN2C1=O", "note": "(relative stereo)", "Latency time": 118.4}, {"smiles": "C[C@@H]1C[C@@H]2CN(C(=O)c3ccccc3)CCN2C1=O", "note": "(relative stereo)", "Latency time": 83.5}, {"smiles": "O=C(c1ccc(Cl)cc1)N1CCN2C(=O)CC[C@@H]2C1", "Latency time": 103.7}, {"smiles": "COc1ccc(S(=O)(=O)N2CCN3C(=O)CC[C@@H]3C2)cc1", "Latency time": 118.3}, {"smiles": "O=C(c1ccc([N+](=O)[O-])cc1)N1CCN2C(=O)CC[C@@H]2C1", "Latency time": 96.2}, {"smiles": "O=C1CC[C@@H]2CN(S(=O)(=O)c3ccc(F)cc3)CCN12", "Latency time": 104.4}, {"smiles": "Cc1ccc(S(=O)(=O)N2CCN3C(=O)CC[C@@H]3C2)cc1", "Latency time": 95.6}, {"smiles": "C[C@H]1C[C@@H]2CN(C(=O)c3ccc(F)cc3)CCN2C1=O", "note": "(relative stereo)", "Latency time": 107.4}, {"smiles": "C[C@H]1C[C@@H]2CN(S(=O)(=O)c3ccc(F)cc3)CCN2C1=O", "note": "(relative stereo)", "Latency time": 94.9}, {"smiles": "Cc1ccc(C(=O)N2CCN3C(=O)CC[C@@H]3C2)cc1", "Latency time": 100.1}, {"smiles": "NC(=O)CN1CCCC1=O", "Latency time": 108.8}]}, {"organism": "Mus musculus", "test": "Latency time on 1st day of mouse passive-avoidance test.", "assay_type": "functional", "in_short": "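Mouse light/dark step-through test with a pitfall floor: entering the dark room drops the mouse 40 cm into 10 °C water. Mice not entering within 60 s are excluded. Dosing is sc 20 min before training, in saline or DMSO/H2O vehicle.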", "units": {"Latency time": "s"}, "values": [{"smiles": "C[C@@H]1C[C@@H]2CN(C(=O)c3ccc(F)cc3)CCN2C1=O", "note": "(relative stereo)", "Latency time": 24}, {"smiles": "O=C(c1ccccc1)N1CCN2C(=O)CC[C@@H]2C1", "Latency time": 16.8}, {"smiles": "C[C@H]1C[C@@H]2CN(S(=O)(=O)c3ccccc3)CCN2C1=O", "note": "(relative stereo)", "Latency time": 18.3}, {"smiles": "C[C@@H]1C[C@@H]2CN(S(=O)(=O)c3ccccc3)CCN2C1=O", "note": "(relative stereo)", "Latency time": 13.6}, {"smiles": "C[C@H]1C[C@@H]2CN(C(=O)c3ccccc3)CCN2C1=O", "note": "(relative stereo)", "Latency time": 14.3}, {"smiles": "O=C1CC[C@@H]2CN(S(=O)(=O)c3ccc([N+](=O)[O-])cc3)CCN12", "Latency time": 13.8}, {"smiles": "O=C1CC[C@@H]2CN(Cc3ccccc3)CCN12", "Latency time": 14.2}, {"smiles": "O=C(c1ccc(F)cc1)N1CCN2C(=O)CC[C@@H]2C1", "Latency time": 11.7}, {"smiles": "C[C@@H]1C[C@@H]2CN(S(=O)(=O)c3ccc(F)cc3)CCN2C1=O", "note": "(relative stereo)", "Latency time": 21.9}, {"smiles": "C[C@@H]1C[C@@H]2CN(C(=O)c3ccccc3)CCN2C1=O", "note": "(relative stereo)", "Latency time": 17.7}, {"smiles": "O=C(c1ccc(Cl)cc1)N1CCN2C(=O)CC[C@@H]2C1", "Latency time": 18.3}, {"smiles": "COc1ccc(S(=O)(=O)N2CCN3C(=O)CC[C@@H]3C2)cc1", "Latency time": 14.8}, {"smiles": "O=C(c1ccc([N+](=O)[O-])cc1)N1CCN2C(=O)CC[C@@H]2C1", "Latency time": 18}, {"smiles": "O=C1CC[C@@H]2CN(S(=O)(=O)c3ccc(F)cc3)CCN12", "Latency time": 19.7}, {"smiles": "Cc1ccc(S(=O)(=O)N2CCN3C(=O)CC[C@@H]3C2)cc1", "Latency time": 15.1}, {"smiles": "C[C@H]1C[C@@H]2CN(C(=O)c3ccc(F)cc3)CCN2C1=O", "note": "(relative stereo)", "Latency time": 21.8}, {"smiles": "C[C@H]1C[C@@H]2CN(S(=O)(=O)c3ccc(F)cc3)CCN2C1=O", "note": "(relative stereo)", "Latency time": 16.9}, {"smiles": "Cc1ccc(C(=O)N2CCN3C(=O)CC[C@@H]3C2)cc1", "Latency time": 15.6}, {"smiles": "NC(=O)CN1CCCC1=O", "Latency time": 17.6}]}]}
